Measured values: ChEMBL document CHEMBL1156565, “Discovery of (R)-4-(8-fluoro-2-oxo-1,2-dihydroquinazolin-3(4H)-yl)-N-(3-(7-methyl-1H-indazol-5-yl)-1-oxo-1-(4-(piperidin-1-yl)piperidin-1-yl)propan-2-yl)piperidine-1-carboxamide (BMS-694153): a potent antagonist of the human calcitonin gene-related peptide receptor for migraine with rapid and …” (J Med Chem, 2008)
pEC50, pIC50, pKi: −log10 of the molar value. ≈ marks a conversion by molar mass, not a printed value. One block for each molecule: values may come before it. Calls of active or inactive are those of the source. The rule behind the calls is not given here.

How the values were obtained:
Cytochrome P450 3A4 [1] = target: T1, Cytochrome P450 3A4 (Homo sapiens, UniProt P08684); experiment: Inhibition of recombinant CYP3A4 expressed in insect microsomes after 20 mins in presence of BFC substrate; format: ADME, Microsome
[2] = Aqueous solubility of compound; format: physicochemical; conditions: buffer
Method in brief: (§1)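 Aqueous solubility measured over pH 1.0-6.8.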

Cytochrome P450 3A4 [3] = target: T1, Cytochrome P450 3A4; experiment: Inhibition of recombinant CYP3A4 expressed in insect microsomes after 45 mins in presence of BZR substrate; format: ADME, Microsome
[4] = target: T2, Calcitonin gene-related peptide type 1 receptor (Homo sapiens, UniProt O60894+Q16602); experiment: Displacement of [I125]CGRP from human CGRP receptor in SK-N-MC cells; format: cell-based
[5] = Aqueous solubility of compound at pH 1 to 6.8; format: physicochemical; method in brief: as §1
Oryctolagus cuniculus [6] = experiment: Total AUC in New Zealand white rabbit at 0.1 mg/kg, intranasally; format: ADME, organism-based; design: route nasal, time AUCmax, dose 0.1 mg/kg; conditions: in vivo, inhaled_or_intranasal
Method in brief: (§2)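 Rabbits dosed intranasally by spraying a solution into the nasal cavity. Plasma concentrations followed for up to 24 h. Bioavailability was calculated against an iv leg given at 0.5 mg/kg.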

[7] = Ex vivo inhibition of human alpha CGRP-induced artery dilation in human intracranial artery preincubated for 30 mins; format: functional
Method in brief: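 Wire-mounted human intracranial artery rings were preincubated 30 min with a single antagonist concentration (0.1-30 nM). They were then contracted with 10 mM K+ and given increasing hαCGRP to full relaxation. The CGRP curve shift was analysed by Schild analysis.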

[8] = Ex vivo reversal of human alpha CGRP-induced artery dilation in human intracranial artery; format: functional
Method in brief: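 Human intracranial artery rings were wire-mounted on a force transducer and contracted with 10 mM KCl. They were then fully dilated with 1 nM hαCGRP. Antagonist was added cumulatively in half-log increments to reverse the dilation.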

Callithrix jacchus [9] = experiment: Inhibition of human alpha CGRP-induced increase in facial blood flow in marmoset at 0.003 mg/kg, sc by laser Doppler flowmetry; format: functional, organism-based; design: dose 0.003 mg/kg
Method in brief: (§3)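 Anesthetized marmosets received iv hαCGRP (10 µg/kg) at -30, 15, 60 and 105 min. Antagonist was given sc at 0 min. Facial blood flow changes were measured by laser Doppler flowmetry and compared with vehicle-treated animals.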

[10] = Bioavailability in New Zealand white rabbit at 0.3 mg/kg, intranasally; format: ADME, organism-based, Oryctolagus cuniculus; conditions: in vivo, inhaled or intranasal; method in brief: as §2
Callithrix jacchus [11] = experiment: Inhibition of human alpha CGRP-induced increase in facial blood flow in marmoset at 0.01 mg/kg, sc after 60 and 105 mins by laser Doppler flowmetry; format: functional, organism-based; design: dose 0.01 mg/kg
Method in brief: (§4)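 Anesthetised marmosets received hRCGRP 10 µg/kg IV at 45 min intervals (-30, 15, 60 and 105 min); antagonist given SC at 0 min (dose range 0.003-0.03 mg/kg), vehicle-treated group run in parallel. Facial blood flow increase after each CGRP challenge read by laser Doppler flowmetry; plasma drug levels sampled at the 15 min test time.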

[12] = Cmax in New Zealand white rabbit at 1.0 mg/kg, intranasally; conditions: in vivo, inhaled or intranasal
[13] = Total AUC in New Zealand white rabbit at 0.3 mg/kg, intranasally; format: ADME, organism-based, Oryctolagus cuniculus; design: time AUCmax, route nasal, dose 0.3 mg/kg; conditions: in vivo, inhaled or intranasal; method in brief: as §2
[14] = Bioavailability in sc dosed Sprague-Dawley rat in presence of PBS vehicle; format: ADME, organism-based; conditions: in vivo
[15] = Tmax in New Zealand white rabbit at 0.3 mg/kg, intranasally; format: ADME, organism-based, Oryctolagus cuniculus; design: dose 0.3 mg/kg; conditions: in vivo, inhaled or intranasal; method in brief: as §2
[16] = Oral bioavailability in Sprague-Dawley rat; format: ADME, organism-based; conditions: in vivo
Cytochrome P450 2C19 = Cytochrome P450 2C19 (Homo sapiens, UniProt P33261); experiment: Inhibition of human recombinant CYP2C19 expressed in insect microsomes
Oryctolagus cuniculus [17] = experiment: Cmax in New Zealand white rabbit at 0.5 mg/kg, iv; format: ADME, organism-based; design: dose 0.5 mg/kg, route intravenous; conditions: in vivo
Method in brief: (§5)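 Rabbits given an iv dose of 0.5 mg/kg as the reference leg for intranasal dosing. Clearance, Vss and terminal half-life were derived from the plasma concentration-time profile.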

[18] = Displacement of [I125]AMY from amylin 3 receptor expressed in CHO cells; format: cell-based
Cytochrome P450 2C9 = Cytochrome P450 2C9 (Homo sapiens, UniProt P11712); experiment: Inhibition of human recombinant CYP2C9 expressed in insect microsomes
Oryctolagus cuniculus [19] = experiment: Total AUC in New Zealand white rabbit at 0.5 mg/kg, iv; format: ADME, organism-based; design: dose 0.5 mg/kg, route intravenous, time AUCmax; conditions: in vivo; method in brief: as §5
[20] = Tmax in New Zealand white rabbit at 0.5 mg/kg, iv; format: ADME, organism-based, Oryctolagus cuniculus; design: dose 0.5 mg/kg, route intravenous; conditions: in vivo; method in brief: as §5
[21] = Displacement of [I125]AM from adrenomedullin 1 receptor expressed in CHO cells; format: cell-based
[22] = Bioavailability in sc dosed cynomolgus monkey; format: ADME, organism-based, Macaca fascicularis; conditions: in vivo
Method in brief: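 Cynomolgus monkeys dosed subcutaneously in PG:D5W vehicle to determine bioavailability.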

Callithrix jacchus [23] = experiment: Inhibition of human alpha CGRP-induced increase in facial blood flow in marmoset at 0.01 mg/kg, sc after 15 mins by laser Doppler flowmetry; format: functional, organism-based; design: dose 0.01 mg/kg; method in brief: as §3
[24] = target: T2, Calcitonin gene-related peptide type 1 receptor; experiment: Antagonist activity at human CGRP receptor in SK-N-MC cells assessed as inhibition of CGRP-stimulated cAMP production
[25] = Displacement of [I125]CGRP from marmoset CGRP receptor; design: species or system Callithrix jacchus
[26] = Ex vivo effect on basal artery tension in human coronary artery assessed as contractility; format: functional, tissue-based
Method in brief: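 Contractility was measured in wire-mounted ex vivo human artery rings at up to 10 µM compound. Serotonin (10 µM) was added at the end of each session to give maximal contraction.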

[27] = Volume of distribution at steady state in New Zealand white rabbit at 0.5 mg/kg, iv; format: ADME, organism-based, Oryctolagus cuniculus; design: dose 0.5 mg/kg, route intravenous; conditions: in vivo, read-out: Vdss; method in brief: as §5
Oryctolagus cuniculus [28] = experiment: Bioavailability in New Zealand white rabbit at 0.1 mg/kg, intranasally; format: ADME, organism-based; conditions: in vivo, inhaled_or_intranasal, 1.0 mg/kg, in the assay text read “1.0 mg/kg” for “0.1 mg/kg”; method in brief: as §2
[29] = Cmax in New Zealand white rabbit at 0.3 mg/kg, intranasally; format: ADME, organism-based, Oryctolagus cuniculus; design: route nasal, dose 0.3 mg/kg; conditions: in vivo, inhaled or intranasal; method in brief: as §2
[30] = Drug level in New Zealand white rabbit after 24 hrs; format: ADME, organism-based, Oryctolagus cuniculus; conditions: in vivo, read-out: Drug uptake
Method in brief: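 Plasma level of drug in rabbits measured 24 h after intranasal dosing of a sprayed solution.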

[31] = Clearance in New Zealand white rabbit at 0.5 mg/kg, iv; format: ADME, organism-based, Oryctolagus cuniculus; design: dose 0.5 mg/kg, route intravenous; conditions: in vivo; method in brief: as §5
[32] = Displacement of [I125]AM from adrenomedullin 2 receptor expressed in CHO cells; format: cell-based
Callithrix jacchus [33] = experiment: Inhibition of human alpha CGRP-induced increase in facial blood flow in marmoset at 0.03 mg/kg, sc after 15, 60 and 105 mins by laser Doppler flowmetry; format: functional, organism-based; design: dose 0.03 mg/kg; method in brief: as §4
[34] = Tmax in New Zealand white rabbit at 0.1 mg/kg, intranasally; format: ADME, organism-based, Oryctolagus cuniculus; design: dose 0.1 mg/kg; conditions: in vivo, inhaled or intranasal; method in brief: as §2
[35] = Half life in New Zealand white rabbit at 0.5 mg/kg, iv; format: ADME, organism-based, Oryctolagus cuniculus; design: dose 0.5 mg/kg, route intravenous; conditions: in vivo; method in brief: as §5
[36] = Fraction unbound in human serum at 10 uM; format: ADME, cell-free
Method in brief: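 Serum protein binding measured in vitro with compound at 10 µM.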

[37] = Oral bioavailability in cynomolgus monkey; format: ADME, organism-based, Macaca fascicularis; conditions: in vivo
[38] = Bioavailability in intratracheally dosed Sprague-Dawley rat; format: ADME, organism-based; conditions: in vivo, inhaled or intranasal
[39] = Displacement of [I125]AMY from amylin 1 receptor expressed in CHO cells; format: cell-based
[40] = Bioavailability in sc dosed Sprague-Dawley rat in presence of PG:D5W vehicle; format: ADME, organism-based; conditions: in vivo
Method in brief: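 Rats dosed subcutaneously in PG:D5W vehicle to determine bioavailability.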

[41] = target: Calcitonin gene-related peptide type 1 receptor (Rattus norvegicus, UniProt Q63118+Q9JJ74); experiment: Displacement of [I125]CGRP from rat CGRP receptor
[42] = Intrinsic permeability across human Caco-2 cells; format: ADME, cell-based; conditions: read-out: IP
Calcitonin receptor = target: T3, Calcitonin receptor (Homo sapiens, UniProt P30988); experiment: Displacement of [125I]calcitonin from calcitonin receptor in human T47D cells; format: cell-based
T3 sequence (P30988 whole entry): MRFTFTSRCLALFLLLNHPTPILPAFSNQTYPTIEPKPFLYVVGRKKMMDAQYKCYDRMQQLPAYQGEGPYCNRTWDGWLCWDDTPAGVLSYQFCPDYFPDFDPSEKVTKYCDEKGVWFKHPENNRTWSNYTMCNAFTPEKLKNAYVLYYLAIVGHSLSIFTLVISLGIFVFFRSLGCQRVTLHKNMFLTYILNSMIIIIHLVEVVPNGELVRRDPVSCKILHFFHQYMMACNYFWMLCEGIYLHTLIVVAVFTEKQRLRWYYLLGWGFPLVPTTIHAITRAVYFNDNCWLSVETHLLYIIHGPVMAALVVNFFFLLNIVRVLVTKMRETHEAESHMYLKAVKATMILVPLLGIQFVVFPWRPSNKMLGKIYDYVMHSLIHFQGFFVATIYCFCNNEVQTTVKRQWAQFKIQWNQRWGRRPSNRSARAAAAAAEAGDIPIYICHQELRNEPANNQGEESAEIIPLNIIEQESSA

[43] = Aqueous solubility of compound at pH 5; format: physicochemical

T2 sequence (Q16602 whole entry, one chain of several): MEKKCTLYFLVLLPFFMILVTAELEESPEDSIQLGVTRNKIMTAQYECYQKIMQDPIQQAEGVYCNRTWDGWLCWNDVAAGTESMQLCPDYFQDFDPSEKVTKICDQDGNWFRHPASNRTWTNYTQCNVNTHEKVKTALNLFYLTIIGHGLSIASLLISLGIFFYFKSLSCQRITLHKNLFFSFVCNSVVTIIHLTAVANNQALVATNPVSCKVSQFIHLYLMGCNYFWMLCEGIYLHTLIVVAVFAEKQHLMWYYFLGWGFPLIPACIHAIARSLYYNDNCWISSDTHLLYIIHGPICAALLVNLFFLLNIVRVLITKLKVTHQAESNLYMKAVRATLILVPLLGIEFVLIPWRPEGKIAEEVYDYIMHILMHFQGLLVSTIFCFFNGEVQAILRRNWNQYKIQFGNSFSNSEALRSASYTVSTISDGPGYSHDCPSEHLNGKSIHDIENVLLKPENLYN
T1 sequence (P08684 whole entry): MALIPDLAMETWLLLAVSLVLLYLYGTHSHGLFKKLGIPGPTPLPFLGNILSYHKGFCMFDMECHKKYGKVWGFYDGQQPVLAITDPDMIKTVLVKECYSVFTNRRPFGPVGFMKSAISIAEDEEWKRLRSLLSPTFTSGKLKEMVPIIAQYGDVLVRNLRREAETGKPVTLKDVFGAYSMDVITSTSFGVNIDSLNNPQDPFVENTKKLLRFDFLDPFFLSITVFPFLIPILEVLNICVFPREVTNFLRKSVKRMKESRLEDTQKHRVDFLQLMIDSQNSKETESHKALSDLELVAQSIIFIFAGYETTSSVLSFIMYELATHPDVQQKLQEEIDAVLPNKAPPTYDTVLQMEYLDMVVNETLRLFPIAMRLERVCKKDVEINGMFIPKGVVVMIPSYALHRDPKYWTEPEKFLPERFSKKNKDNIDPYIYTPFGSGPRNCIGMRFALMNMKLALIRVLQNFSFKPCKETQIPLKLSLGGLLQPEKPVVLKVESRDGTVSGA
Cytochrome P450 2C9, sequence (P11712 whole entry): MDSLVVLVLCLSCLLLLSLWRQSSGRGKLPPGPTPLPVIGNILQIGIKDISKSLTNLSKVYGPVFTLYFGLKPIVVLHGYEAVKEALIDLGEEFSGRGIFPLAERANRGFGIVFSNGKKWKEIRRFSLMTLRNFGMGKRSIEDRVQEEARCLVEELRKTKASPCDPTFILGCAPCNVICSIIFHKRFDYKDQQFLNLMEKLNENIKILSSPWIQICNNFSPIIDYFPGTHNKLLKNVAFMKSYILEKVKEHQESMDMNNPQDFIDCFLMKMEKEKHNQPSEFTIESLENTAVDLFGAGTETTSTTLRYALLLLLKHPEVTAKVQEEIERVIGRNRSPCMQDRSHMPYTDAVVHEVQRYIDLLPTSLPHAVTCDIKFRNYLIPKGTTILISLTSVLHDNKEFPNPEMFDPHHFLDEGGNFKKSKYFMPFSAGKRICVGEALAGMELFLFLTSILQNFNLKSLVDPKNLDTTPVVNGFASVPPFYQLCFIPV
Calcitonin gene-related peptide type 1 receptor (Rattus norvegicus, UniProt Q63118+Q9JJ74), sequence (Q63118 whole entry, one chain of several): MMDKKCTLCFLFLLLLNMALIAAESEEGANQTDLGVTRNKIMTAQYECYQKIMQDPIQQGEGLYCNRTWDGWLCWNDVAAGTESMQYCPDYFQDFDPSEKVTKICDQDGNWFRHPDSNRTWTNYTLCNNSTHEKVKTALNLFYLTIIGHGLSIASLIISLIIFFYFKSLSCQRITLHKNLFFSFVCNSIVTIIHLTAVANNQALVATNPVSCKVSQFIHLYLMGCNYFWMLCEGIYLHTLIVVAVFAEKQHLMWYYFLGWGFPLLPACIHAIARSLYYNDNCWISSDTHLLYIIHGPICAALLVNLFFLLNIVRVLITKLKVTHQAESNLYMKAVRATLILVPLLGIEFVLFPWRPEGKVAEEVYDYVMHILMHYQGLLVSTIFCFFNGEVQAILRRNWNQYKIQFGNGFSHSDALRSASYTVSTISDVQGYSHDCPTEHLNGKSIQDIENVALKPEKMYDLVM
Cytochrome P450 2C19, sequence (P33261 whole entry): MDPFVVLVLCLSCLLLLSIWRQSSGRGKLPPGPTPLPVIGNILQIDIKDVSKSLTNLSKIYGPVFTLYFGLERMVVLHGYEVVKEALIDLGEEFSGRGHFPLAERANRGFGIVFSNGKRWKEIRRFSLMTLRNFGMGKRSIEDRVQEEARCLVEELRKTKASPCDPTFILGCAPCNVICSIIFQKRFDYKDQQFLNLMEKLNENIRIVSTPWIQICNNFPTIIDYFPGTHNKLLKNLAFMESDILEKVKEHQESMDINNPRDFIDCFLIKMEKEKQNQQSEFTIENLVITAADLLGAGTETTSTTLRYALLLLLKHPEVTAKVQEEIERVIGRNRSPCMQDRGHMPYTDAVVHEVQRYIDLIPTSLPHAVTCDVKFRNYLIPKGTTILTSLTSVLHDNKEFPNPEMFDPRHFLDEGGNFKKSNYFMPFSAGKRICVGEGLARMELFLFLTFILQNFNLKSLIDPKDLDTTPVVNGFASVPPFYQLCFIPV

pIC50 (Cytochrome P450 3A4 [1]): < 4.40 | Activity [2]: Not Active | pIC50 (Cytochrome P450 3A4 [3]): 5.40
SMILES: O=C(N[C@H](Cc1ccc2[nH]ncc2c1)C(=O)N1CCC(N2CCCCC2)CC1)N1CCC(N2Cc3ccccc3NC2=O)CC1

pIC50 (Cytochrome P450 3A4 [1]): 6.06 | pKi [4]: 9.26 | Activity [2]: Not Active | pIC50 (Cytochrome P450 3A4 [3]): 7.08
SMILES: O=C(N[C@H](Cc1csc2ccccc12)C(=O)N1CCC(N2CCCCC2)CC1)N1CCC(N2Cc3ccccc3NC2=O)CC1

solubility [5]: > 500 mg/mL | AUC (Oryctolagus cuniculus [6]): 1300 nM·h | pEC50 [8]: 10.22 | bioavailability [10]: 55.2% | Cmax [12]: 1200 nM | AUC [13]: 0.36 µM·h | bioavailability [14]: 43% | Tmax [15]: 10.2 min | bioavailability [16]: ≤ 0.3% | pIC50 (Cytochrome P450 2C19): < 4.40 | Cmax (Oryctolagus cuniculus [17]): 8.2 µM | pIC50 (Cytochrome P450 2C9): < 4.40 | AUC (Oryctolagus cuniculus [19]): 1100 nM·h | Tmax [20]: 1.98 min | pKi [4]: 10.89 | bioavailability [22]: 76% | pEC50 [24]: 10.46 | pKi [25]: 10.11 | pEC50 [26]: 6.51 | Vd [27]: 2.7 L/kg | F (Oryctolagus cuniculus [28]): 59% | Cmax [29]: 360 nM | concentration at 24 h [30]: > 10 nM | clearance [31]: 13 mL/min/kg | Tmax [34]: 10.2 min | half-life [35]: 660 min | fraction unbound at 10 µM [36]: 0.35 | bioavailability [37]: ≤ 0.3% | bioavailability [38]: 73% | bioavailability [40]: 81% | pKi [41]: < 6.00 | Papp [42]: < 1.5 ×10⁻⁶ cm/s | pKi (Calcitonin receptor): < 5.30
SMILES: Cc1cc(C[C@@H](NC(=O)N2CCC(N3Cc4cccc(F)c4NC3=O)CC2)C(=O)N2CCC(N3CCCCC3)CC2)cc2cn[nH]c12
Kb [7]: 0.028 nM | Activity (Callithrix jacchus [9]): inactive | Activity (Callithrix jacchus [11]): Active | pKi [18]: < 5.30 | pKi [21]: < 5.30 | Activity (Callithrix jacchus [23]): inactive | pKi [32]: < 5.30 | Activity (Callithrix jacchus [33]): Active | pKi [39]: < 6.30

pKi [4]: 11.00 | solubility [43]: 15 mg/mL (≈ 23.9 mM)
SMILES: Cc1cc(C[C@@H](NC(=O)N2CCC(N3Cc4ccccc4NC3=O)CC2)C(=O)N2CCC(N3CCCCC3)CC2)cc2cn[nH]c12
